# High-throughput results from PubChem BioAssay.
# HIV Rev-RRE inh: inhibitors of HIV-1 Rev-RRE RNA interaction; P05866; Rev peptide-RRE RNA binding, FRET; inhibition, % at 8 µM; 97,000 tested, 0.79% active; AID 704;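 active = inhibition above the screen-wide mean plus 3 SD, cut at about 35% in these data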;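 note: 0% = median DMSO wells and 100% = median Neomycin B control wells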
# Target sequence (P05866 whole entry, looked up): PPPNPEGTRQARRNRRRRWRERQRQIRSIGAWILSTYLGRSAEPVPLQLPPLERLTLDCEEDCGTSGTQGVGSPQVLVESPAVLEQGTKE
#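 Test system – labelled RRE RNA duplex and labelled Rev peptide · Reagent – labelled Rev peptide · Doses – one concentration, 8 µM nominal · Incubation – 5 + 15 min at 25 °C · Signal – FRET fluorescence readout · Read-out basis – % inhibition of FRET ratio versus controls · Control set – DMSO wells as 0% and neomycin B wells as 100% inhibition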
# GALR2 blocker: GALR2 (human) receptor antagonism; GALR2-expressing cells, antagonist mode; inhibition, % at 4 µM; 140,000 tested, 0.39% active; AID 828;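 note: cells stimulated with galanin 1-16 at roughly its EC80; 0% = agonist challenge control and 100% = basal control without agonist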
# S1P2 ag: S1P2 (human) receptor agonism; O95136; 97,000 tested, 0.46% active; AID 729; activation, % at 4.5 µM; S1P2-expressing cell line, agonist reporter read-out; in the data active = activation above about 16%;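 note: 0% = vehicle low control and 100% = maximal reference agonist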
# Target sequence (O95136 whole entry, looked up): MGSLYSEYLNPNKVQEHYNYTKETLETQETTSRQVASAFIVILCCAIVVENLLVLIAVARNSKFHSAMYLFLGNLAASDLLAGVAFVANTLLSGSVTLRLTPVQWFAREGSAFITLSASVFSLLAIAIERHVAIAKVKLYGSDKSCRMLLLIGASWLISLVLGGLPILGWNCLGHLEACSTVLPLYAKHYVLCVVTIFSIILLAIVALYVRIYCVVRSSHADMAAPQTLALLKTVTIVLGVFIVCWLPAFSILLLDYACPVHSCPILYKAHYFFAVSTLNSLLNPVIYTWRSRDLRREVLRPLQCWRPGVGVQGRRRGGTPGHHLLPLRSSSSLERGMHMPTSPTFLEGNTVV
# S1P2 blocker: S1P2 (human) receptor antagonism | O95136 | inhibition, % at 5 µM | AID 736 | 97,000 tested, 0.21% active | cell-based S1P2 antagonist assay, inhibition at 5 uM; in the data active = inhibition above about 45%;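 note: CRE beta-lactamase reporter cells expressing human S1P2 stimulated with S1P; 0% = agonist at EC80 alone and 100% = agonist plus reference antagonist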
# GALR2 agonist: agonists of human galanin receptor 2 (GALR2); O43603; GALR2-expressing cells, agonist activation read-out; activation, % (no concentration beside the values); 140,000 tested, 0.48% active; AID 803; in the data active = activation above about 5%, passing the limit was not always enough;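 note: 0% = vehicle buffer wells and 100% = reference agonist at full effect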
# EphB4 antag: antagonists of human EphB4-ephrin-B2 interaction; P54760; EphB4 LBD / TNYL-RAW-Alexa532 peptide, fluorescence polarization; inhibition, % at 7 µM; 97,000 tested, 0.15% active; AID 720;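 active = inhibition above the screen-wide mean inhibition plus 3 SD, cut at about 15% in these data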;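 note: 0% = DMSO wells and 100% = excess unlabeled TNYL-RAW peptide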
# GALR2 ag confirm: GALR2 (human) agonism confirmed; shares compounds with GALR2 agonist; GALR2-expressing cells, agonist activation; activation, % at 5.6 µM; 460 tested, 10% active; in the data active = activation above about 8.4%;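 note: 0% = buffer-only vehicle wells and 100% = full reference agonist response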
# BLA act counter: activates beta-lactamase reporter in GALR2 agonist counterscreen | shares compounds with GALR2 agonist | CHO NFAT-bla reporter, beta-lactamase FRET activation | activation, % at 5.6 µM | 460 tested, 10% active | AID 865;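 active = activation above the screen-wide mean activation plus 3 SD, cut at about 8% in these data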;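 note: 0% = DMSO with PBS wells and 100% = thapsigargin positive control wells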
# GALR2 ant conf: confirmation of human galanin receptor 2 (GALR2) antagonists; 480 tested, 60% active; shares compounds with GALR2 blocker; inhibition, % at 4 µM; GALR2-expressing cells, antagonist mode, inhibition;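 note: cells stimulated with galanin at about its EC80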
# BLA inh counter: beta-lactamase inhibition, GALR2 counterscreen. shares compounds with GALR2 blocker. CHO NFAT-BLA reporter, beta-lactamase FRET, thapsigargin-stimulated. inhibition, % at 4.2 µM. 480 tested, 36% active;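 active = inhibition above the mean inhibition across tested compounds plus 3 SD, cut at about 27% in these data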;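 note: 0% = 500 nM thapsigargin stimulated wells and 100% = unstimulated BSA only wells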
# * hit, by the source's call; · = no result shown; [ ] = remark or other dose. Shown are actives, neighbours in structure and some others; about 1.8% of the full set was active somewhere. Cut-off read from the data, not from the text of the source, unless noted: active = inhibition above about 27%; inactive = the rest.
SMILES,HIV Rev-RRE inh,GALR2 blocker,S1P2 ag,S1P2 blocker,GALR2 agonist,EphB4 antag,others
COc1ccccc1/C=C1/C(=N/O)C2CCN1CC2,·,-11,·,·,-1,·,
C/C(=C\c1ccc(N(C)C)cc1)[N+](=O)[O-],73*,20,-4,24,-3,-1,
CCOc1cc(C2C(C#N)=C(N)Oc3c2c(=O)oc2ccccc32)ccc1OC(=O)c1cccs1 (configuration not stated),·,-8,·,·,0,·,
O=C(Cn1cnc2sc3c(c2c1=O)CCCC3)NCCCC(=O)N1CCC2(CC1)OCCO2,8,0,-4,-16,-2,-10,
CCCCNC(=O)c1c(N)n(CCCOC)c2nc3ccccc3nc12,·,-15,·,·,9.4*,·,GALR2 ag confirm=4;BLA act counter=14*
CCCCOC(=O)C1=C(N)OC2=C(C(=O)CCC2)[C@]12C(=O)N(C)c1ccccc12,·,9,·,·,-1,·,
Nc1c(C(=O)NC2CCCC2)c2nc3ccccc3nc2n1CC1CCCO1 (configuration not stated),7,-13,44*,-56,33*,11,
CCOC(=O)c1ccc(NC(=O)c2c(O)[nH]c(=O)[nH]c2=O)cc1,140*[fluorescence artefact?],6,-10,23,0,-2,
O=P(OCC(F)(F)C(F)F)(N1CCCCC1)N1CCCCC1,-2,3,-6,-4,0,-3,
CCn1nc(-c2ccccc2)nc2c(=O)n(C)c(=O)nc1-2,·,95*,·,·,4,·,
CN1/C(=C\C=Nc2ccccc2)C(C)(C)c2ccccc21,11,1,-6,0,-2,0,
Nc1c(C(=O)OCC2CCCO2)c2nc3ccccc3nc2n1Cc1cccs1 (configuration not stated),13,15,1,-11,0,-2,
Cc1ccccc1-n1c(-c2ccc([N+](=O)[O-])cc2)nc2ccccc2c1=O,·,-1,·,·,0,·,
O=[N+]([O-])c1ccc(C2[C@H]3C(c4ccccc4)=NC4(CCCC4)N23)cc1 (some centres not stated),·,-13,·,·,0,·,
CC(C)OC(=O)c1c(N)n(Cc2ccco2)c2nc3ccccc3nc12,33,0,-1,2,1,2,
O=C(c1ccccc1)C(CN1CCCC1)c1ccccc1 (configuration not stated),·,30*,·,·,1,·,GALR2 ant conf=29*;BLA inh counter=25
O=C1NC(=O)C(CCc2ccccn2)(Cc2ccc3c(c2)OCO3)C(=O)N1CCc1ccccc1 (configuration not stated),3,-1,-9,-2,-2,-3,
CCN(CC)CCOC(=O)c1ccc(N=Cc2c(O)[nH]c(=O)[nH]c2=O)cc1,24,-4,-6,19,-1,3,
CCCNC(=O)c1c(N)n(Cc2ccc3c(c2)OCO3)c2nc3ccccc3nc12,15,-25,14,-5,0,-4,
C=CCN1C(=O)/C(=C\c2ccc(N3CCOCC3)o2)C(=O)NC1=S,·,6,·,·,1,·,
CCOc1ccc(N2C(=O)NC(=O)/C(=C\c3ccc(N4CCCCC4)o3)C2=O)cc1,·,-1,·,·,-1,·,
COc1cc2c(cc1OC)C(C(=O)N(C)C1CCCCC1)C1CCCCN1C2=O (configuration not stated),·,3,·,·,1,·,
COc1cc(/C=C2\C(=O)NC(=O)N(c3ccccc3)C2=O)cc(OC)c1O,59*,-11,2,-14,-1,-1,
CN1C(=O)/C(=C\c2ccc(N3CCCCC3)o2)C(=O)NC1=S,128*[fluorescence artefact?],-1,-1,-31,-3,-4,
O=c1c2ccccc2nc(CNCc2ccco2)n1-c1ccc(F)cc1,·,3,·,·,-1,·,
SMILES,HIV Rev-RRE inh,GALR2 blocker,S1P2 ag,S1P2 blocker,GALR2 agonist,EphB4 antag,others
C[C@H]1CCC/C=C/C2C[C@H](O)CC2[C@H](O)/C=C/C(=O)O1 (some centres not stated),·,49*,·,·,-1,·,
Cc1nc2c(=O)n(C)c(=O)nc-2n(C)n1,7,100*,10,96*,5,0,GALR2 ant conf=100*;BLA inh counter=100*
CCCNC(=O)c1c(N)n(Cc2ccco2)c2nc3ccccc3nc12,32,-8,13,-24,18*,-3,GALR2 ag confirm=5;BLA act counter=11*
Cc1cccc(NP(C)(=O)c2nc3c(s2)CCCC3)c1 (configuration not stated),·,5,·,·,-2,·,
CC1(C)C[C@H]2C=C(C=O)[C@]3(C=O)C[C@]3(C)[C@H]2C1,·,55*,·,·,-2,·,GALR2 ant conf=92*;BLA inh counter=99*
CC1CCC/C=C/C2CC(O)CC2C(O)/C=C/C(=O)O1 (configuration not stated),-1,46*,-1,4,-1,-6,GALR2 ant conf=62*;BLA inh counter=18
CC12CN3CC(C)(CN(C1)C31CCOCC1)C2=O,1,16,-4,-4,-3,3,
COc1cc(CN2CCN(c3cc(C)ccc3C)CC2)ccc1O,1,7,-7,1,49*,-3,GALR2 ag confirm=-1;BLA act counter=-2
COC(=O)C1CN(C#N)N(c2ccc(Cl)cc2)C12c1ccccc1-c1ccccc12 (configuration not stated),7,78*,-15,79*,-3,3,GALR2 ant conf=87*;BLA inh counter=92*
COCCCNC(=O)c1c(NC(=O)c2ccco2)n(Cc2ccccc2)c2nc3ccccc3nc12,14,5,1,18,9,4,GALR2 ag confirm=2;BLA act counter=2
Cc1ccc(C2=NC(C)(C)N3C2C3c2ccc([N+](=O)[O-])cc2)cc1 (configuration not stated),·,2,·,·,10*,·,GALR2 ag confirm=-1;BLA act counter=-2
CC(C)CCn1c(N)c(C(=O)NCc2cccs2)c2nc3ccccc3nc21,8,0,15,-27,3,-6,
C[C@H]1CCC[C@@H](O)CCC/C=C/c2cc(O)cc(O)c2C(=O)O1,2,11,-5,10,-4,-2,
CC(C)CNC(=O)c1c(N)n(Cc2ccco2)c2nc3ccccc3nc12,36,-24,33*,-65,17*,1,
